Experimental data as given in article PMC6360136 (Investigational new drugs, 2018).

Assays:
[1] = test system: orthotopic pancreatic patient-derived xenograft (PDX) tumor; test: In vivo efficacy study in orthotopic pancreatic PDX mouse model; conditions: 0.25 mg/kg i.p. every other day, NSG mice
Procedure, shortened: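 A surgically resected human pancreatic ductal adenocarcinoma was expanded as 3 × 3 mm flank implants in female NSG mice and passaged at 2.0 cm. Second-generation tumour was then implanted orthotopically. On postoperative day 45 (palpable, 3–4 mm), mice were randomised to test compound 0.25 mg/kg i.p. or DMSO control every other day until endpoint. Diameter was measured by calipers and ultrasound every 3–5 days and volume calculated from it. Analysis used repeated-measures two-way ANOVA with Sidak tests.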

[2] = test system: orthotopic pancreatic PDX tumor; test: Ki-67 staining of PDX tumors; type: in vivo, NSG mice; conditions: PDX tumors at euthanasia, 0.25 mg/kg i.p. every other day, vs vehicle
Procedure, shortened: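 Orthotopic PDX mice received test compound 0.25 mg/kg i.p. or DMSO every other day. At endpoint, tumours were formalin-fixed and paraffin-embedded, and 5 micron sections were cut. Sections were stained for Ki-67 (proliferation) or by TUNEL (apoptosis). Ki-67 was scored as the average number of positive cells per high-power field by image analysis.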

PANC-1 cells = test: Cell viability assay; type: cell-based, human; conditions: PANC-1 cells, MTT, 48 h

## CC[C@H](C)[C@@H]1C(=O)N2CCC[C@@H]2C(=O)O[C@H](C(C)(C)C)C[C@@H](C)C[C@@H](O)C(C)(C)C2=N[C@H](CCC(=O)N[C@@H](Cc3ccc(OC)cc3)C(=O)N(C)[C@@H](C)C(=O)N1C)CS2 [Apra S10, apratoxin S10]
[1]
  tumor growth (tumor volume): significantly retarded tumor growth
[2]
  decrease in the number of cells undergoing proliferation (Ki-67): > 50%
PANC-1 cells
  GI50: 2.75 nM
